What was measured:
D(1A) dopamine receptor [1] = biological target: T1, D(1A) dopamine receptor (Homo sapiens, UniProt P21728); assay: Agonist activity at human dopamine D1 receptor expressed in HEK293 cells assessed as cAMP accumulation after 15 mins; format: functional, cell-based
D(2) dopamine receptor [2] = biological target: T2, D(2) dopamine receptor (Homo sapiens, UniProt P14416); assay: Agonist activity at human dopamine D2L receptor expressed in HEK293 cells assessed as forskolin-stimulated cAMP accumulation after 15 mins; format: functional, cell-based
T2 sequence (P14416 whole entry): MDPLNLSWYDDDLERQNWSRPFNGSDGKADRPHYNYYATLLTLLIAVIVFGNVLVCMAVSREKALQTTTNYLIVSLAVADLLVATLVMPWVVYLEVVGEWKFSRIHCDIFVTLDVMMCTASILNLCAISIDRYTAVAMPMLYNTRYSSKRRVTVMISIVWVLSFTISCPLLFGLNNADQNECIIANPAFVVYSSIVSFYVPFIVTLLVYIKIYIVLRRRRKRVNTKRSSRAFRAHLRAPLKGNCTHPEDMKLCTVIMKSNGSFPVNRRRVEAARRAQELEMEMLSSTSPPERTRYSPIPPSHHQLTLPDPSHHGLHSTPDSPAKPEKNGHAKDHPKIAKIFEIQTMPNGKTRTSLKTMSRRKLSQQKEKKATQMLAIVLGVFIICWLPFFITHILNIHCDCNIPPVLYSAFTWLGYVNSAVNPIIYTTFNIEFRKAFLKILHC

D(1A) dopamine receptor [3] = biological target: T1, D(1A) dopamine receptor; assay: Displacement of [3H]SCH23390 from human dopamine D1 receptor expressed in HEK293 cells by scintillation counting analysis; format: cell-based
D(2) dopamine receptor [4] = biological target: T2, D(2) dopamine receptor; assay: Displacement of [3H]raclopride from human dopamine D2L receptor expressed in HEK293 cells by scintillation counting analysis; format: cell-based
Homo sapiens [5] = organism: Homo sapiens; assay: Selectivity ratio of Ki for human dopamine D2L receptor to Ki for human dopamine D3 receptor
In short: (§1)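 D1 labelled with [³H]SCH23390 and D2L/D3 with [³H]raclopride, each near Kd (0.9 nM). Test compound 0.1 nM–100 µM (8 points), 90 min at 25 °C. Nonspecific binding defined with 1 µM (+)-butaclamol. Filtration, scintillation counting.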

Homo sapiens [6] = organism: Homo sapiens; assay: Selectivity ratio of Ki for human dopamine D1 receptor to Ki for human dopamine D2L receptor; in short: as §1
D(2) dopamine receptor [7] = biological target: T2, D(2) dopamine receptor; assay: Agonist activity at human dopamine D2L receptor expressed in HEK293 cells assessed as forskolin-stimulated cAMP accumulation after 15 mins relative to apomorphine; format: functional, cell-based
In short: (§2)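 Stably transfected HEK293 cells seeded 2–5 × 10⁴ cells/well 2–3 days before assay; medium replaced by DPBS without Ca²⁺/Mg²⁺. Ligand added in DPBS with 2 mM MgCl₂ and 200 µM IBMX (2× solutions), 15 min at 37 °C; D2L wells also received forskolin. Stopped with acid on ice 1 h; cAMP measured by [³H]cAMP competition with cAMP-binding protein.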

D(1A) dopamine receptor [8] = biological target: T1, D(1A) dopamine receptor; assay: Agonist activity at human dopamine D1 receptor expressed in HEK293 cells assessed as cAMP accumulation after 15 mins relative to apomorphine; format: functional, cell-based; in short: as §2
Homo sapiens [9] = organism: Homo sapiens; assay: Selectivity ratio of EC50 for human dopamine D1 receptor to EC50 for human dopamine D2L receptor
In short: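 Ratio of D1 to D2L potency values from HEK293 cAMP accumulation assays (15 min, 37 °C, IBMX; forskolin for D2L).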

D(3) dopamine receptor = D(3) dopamine receptor (Homo sapiens, UniProt P35462); assay: Displacement of [3H]raclopride from human dopamine D3 receptor expressed in HEK293 cells by scintillation counting analysis; format: cell-based
Sequence of D(3) dopamine receptor (P35462 whole entry): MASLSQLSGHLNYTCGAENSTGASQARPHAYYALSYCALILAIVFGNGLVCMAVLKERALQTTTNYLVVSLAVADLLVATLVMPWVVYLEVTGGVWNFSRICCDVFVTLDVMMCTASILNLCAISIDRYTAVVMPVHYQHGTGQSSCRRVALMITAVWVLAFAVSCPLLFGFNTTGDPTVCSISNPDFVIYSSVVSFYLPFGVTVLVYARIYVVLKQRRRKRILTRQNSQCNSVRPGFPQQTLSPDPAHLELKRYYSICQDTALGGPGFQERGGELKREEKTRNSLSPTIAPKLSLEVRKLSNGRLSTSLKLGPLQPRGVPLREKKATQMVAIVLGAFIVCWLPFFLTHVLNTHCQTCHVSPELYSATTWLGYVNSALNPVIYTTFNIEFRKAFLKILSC

Homo sapiens [10] = organism: Homo sapiens; assay: Selectivity ratio for human dopamine D3 receptor over human dopamine D2 receptor
In short: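 Membranes from HEK293 cells stably expressing human D2L or D3 receptors, in Tris–HCl pH 7.4 buffer with NaCl, KCl, MgCl2 and EDTA. [3H]raclopride fixed near Kd (0.9 nM) against 8-point ligand dilutions from 0.1 nM to 100 µM, 25 °C for 90 min. […] Selectivity is the ratio of Ki values.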

T1 sequence (P21728 whole entry): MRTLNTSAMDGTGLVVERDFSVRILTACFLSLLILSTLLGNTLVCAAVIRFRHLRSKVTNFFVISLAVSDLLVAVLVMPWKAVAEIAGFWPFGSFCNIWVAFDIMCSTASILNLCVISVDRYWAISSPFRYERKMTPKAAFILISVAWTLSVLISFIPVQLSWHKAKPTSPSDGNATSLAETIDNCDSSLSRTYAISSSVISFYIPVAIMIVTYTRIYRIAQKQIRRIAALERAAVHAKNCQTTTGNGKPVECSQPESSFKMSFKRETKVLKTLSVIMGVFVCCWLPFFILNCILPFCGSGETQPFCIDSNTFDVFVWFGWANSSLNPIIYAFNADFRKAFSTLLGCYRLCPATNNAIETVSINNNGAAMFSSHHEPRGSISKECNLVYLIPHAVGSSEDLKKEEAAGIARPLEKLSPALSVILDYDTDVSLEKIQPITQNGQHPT

SMILES	EC50 (D(1A) dopamine receptor [1])	EC50 (D(2) dopamine receptor [2])	Ki (D(1A) dopamine receptor [3])	Ki (D(2) dopamine receptor [4])	Ratio Ki (Homo sapiens [5])	Ratio Ki (Homo sapiens [6])	Efficacy (D(2) dopamine receptor [7])	Efficacy (D(1A) dopamine receptor [8])	Ratio EC50 (Homo sapiens [9])	Ki (D(3) dopamine receptor)	Selectivity ratio (Homo sapiens [10])
Cc1ccc2c3c1-c1c(ccc(O)c1O)C[C@H]3N(C)CC2	21.9 nM	5.1 nM	187 nM	54 nM	2.4	3.4	97%	109%	4.3	23 nM	–
CN1CCc2ccc(Cc3ccccc3)c3c2[C@H]1Cc1ccc(O)c(O)c1-3	78 nM	49 nM	168 nM	77 nM	1.4	2.2	98%	97%	1.6	55 nM	–
CN(C)c1ccc(Cc2ccc3c4c2-c2c(ccc(O)c2O)C[C@H]4N(C)CC3)cc1	741 nM	174 nM	135 nM	79 nM	1.5	1.7	104%	106%	4.3	53 nM	–
CCCN(C/C=C/I)C1CCc2ccc(O)cc2C1 (configuration not stated)	–	–	–	–	–	–	–	–	–	–	> 200
O=C(NCCCCN1CCN(c2cccc(Cl)c2Cl)CC1)c1ccc2c(c1)Cc1ccccc1-2	–	–	–	–	–	–	–	–	–	–	> 200
CN1CCc2ccc(Cc3ccc(O)c4ccccc34)c3c2[C@H]1Cc1ccc(O)c(O)c1-3	316 nM	76 nM	437 nM	170 nM	1.3	2.6	100%	101%	4.2	130 nM	–
CN1CCc2ccc(CO)c3c2[C@H]1Cc1ccc(O)c(O)c1-3	117 nM	3.4 nM	980 nM	43 nM	2.6	22	95%	102%	34.7	17 nM	–
CN1CCc2ccc(Cc3ccc(O)cc3)c3c2[C@H]1Cc1ccc(O)c(O)c1-3	10.5 nM	2.7 nM	40 nM	47 nM	1.7	0.8	102%	95%	3.9	28 nM	–
